# Tests used:
# [1] = test system: SH-SY5Y cells; test: MTS-based cell survival assay; design: species or system human
# [2] = target: cdk2 (Homo sapiens, UniProt P24941); test: kinaseseeker kinase assay; format: binding; settings: 2 μM
# Summary of the method: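 Cell-free luminescent probe-displacement binding assay in rabbit reticulocyte lysate. Compound (2 μM) or DMSO control was incubated 30 min at room temperature, then 1 h with a kinase-specific probe. Luminescence was read, and values expressed as percent kinase activity remaining.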
# [3] = test system: cdk; settings: cited from earlier work
# [4] = test system: Cav2.1 VGCC; test: Whole-cell perforated patch clamp of Cav2.1 current; format: cell-based
# [5] = test system: SH-SY5Y cells; settings: ref Tarr et al., 2014; cited from earlier work
# [6] = test system: rectifying outward current in HEK293 cells; test: Contaminating rectifying outward current during voltage steps in patch clamp; format: cell-based; settings: 50 μM; mean ± SEM, n = 7; across all voltages tested
# [7] = target: cdk5 (Homo sapiens, UniProt Q00535); test: kinaseseeker kinase assay; format: binding; settings: 2 μM
# [8] = test system: Cav2 VGCCs; settings: cited from earlier work
# [9] = ref Liang et al., 2012, Tarr et al., 2013
# cdk5, sequence (Q00535 whole entry, species assumed): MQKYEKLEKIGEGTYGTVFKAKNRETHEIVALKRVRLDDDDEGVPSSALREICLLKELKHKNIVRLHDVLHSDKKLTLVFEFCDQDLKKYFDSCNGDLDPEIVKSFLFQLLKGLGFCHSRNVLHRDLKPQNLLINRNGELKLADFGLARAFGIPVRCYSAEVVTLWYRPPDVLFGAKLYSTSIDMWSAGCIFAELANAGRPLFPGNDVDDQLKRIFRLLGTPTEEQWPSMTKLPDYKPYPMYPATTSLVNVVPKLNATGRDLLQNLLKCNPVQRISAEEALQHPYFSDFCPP
structure (smiles),measurement,setting,value
"CC[C@H](CO)Nc1nc(NCc2ccccc2)c2ncn(C(C)C)c2n1 [(R)-roscovitine, reference compound]",Concentrations giving a significant decrease in cell survival,[1]; 24 h exposure,≥ 10 µM
CCCn1cnc2c(NCc3ccc(C)s3)nc(N[C@H](CC)CO)nc21 [GV-58],Reduction of cdk2 activity,[2],0–15%
same,Reduction in cdk activity versus the parent molecule (R)-roscovitine,[3]; [9],greater than 20 fold
same,Depolarization time to 50% of maximal effects on tail current integral,"[4]; 50 μM continuously present, steps to +20 mV of 1–100 msec",2 to 4 ms
same,Shift of voltage-dependence of activation curves (peak tail current),"[4]; 50 μM, 20 msec steps from −100 mV",did not show any shift
same,Shift to the left of IV plots (peak current during step),"[4]; 50 μM, 20 msec steps from −100 mV, ascribed to contaminating outward current",~10 mV
same,Tail current decay (slow deactivation) time constant,"[4]; 50 μM, tail current at −60 mV after 200 msec step to +60 mV",9.16 ± 0.706 ms
same,Effect on cell survival at 50 μM,"[1]; 50 μM, 24 h",no significant effects on cell survival
same,Effect on cell survival,"[1]; 24 h exposure, 0.1–100 μM, normalized to vehicle","little or no effect on cell survival, even up to 100 μM"
same,Decrease in cell survival at 100 μM,[5],8%
same,Increase in rectifying current amplitude,[6],70 ± 10%
same,Reduction of cdk5 activity,[7],10–20%
same,Higher potency and efficacy for Cav2 VGCCs than (R)-roscovitine,[8]; [9],4 fold
CC[C@@H](CO)Nc1nc(NCc2ccccc2)c2ncn(C(C)C)c2n1 [(S)-roscovitine],"Potency as cdk inhibitor, less than (R)-roscovitine","[3]; ref De Azevedo et al., 1997",2 fold
same,Concentration needed for VGCC agonist activity,"[8]; ref Buraei and Elmslie, 2008",above 500 μM
same,Lower affinity than (R)-roscovitine (VGCC agonist activity),"[8]; ref Buraei and Elmslie, 2008",20 fold
